Columns and labels:
[1] = target: T1, E-selectin (Homo sapiens, UniProt P16581); experiment: In vitro inhibition of HL60 (human leukemia) cell binding to human recombinant e-selectin.; format: cell-based, HL-60
T1 sequence (P16581 whole entry): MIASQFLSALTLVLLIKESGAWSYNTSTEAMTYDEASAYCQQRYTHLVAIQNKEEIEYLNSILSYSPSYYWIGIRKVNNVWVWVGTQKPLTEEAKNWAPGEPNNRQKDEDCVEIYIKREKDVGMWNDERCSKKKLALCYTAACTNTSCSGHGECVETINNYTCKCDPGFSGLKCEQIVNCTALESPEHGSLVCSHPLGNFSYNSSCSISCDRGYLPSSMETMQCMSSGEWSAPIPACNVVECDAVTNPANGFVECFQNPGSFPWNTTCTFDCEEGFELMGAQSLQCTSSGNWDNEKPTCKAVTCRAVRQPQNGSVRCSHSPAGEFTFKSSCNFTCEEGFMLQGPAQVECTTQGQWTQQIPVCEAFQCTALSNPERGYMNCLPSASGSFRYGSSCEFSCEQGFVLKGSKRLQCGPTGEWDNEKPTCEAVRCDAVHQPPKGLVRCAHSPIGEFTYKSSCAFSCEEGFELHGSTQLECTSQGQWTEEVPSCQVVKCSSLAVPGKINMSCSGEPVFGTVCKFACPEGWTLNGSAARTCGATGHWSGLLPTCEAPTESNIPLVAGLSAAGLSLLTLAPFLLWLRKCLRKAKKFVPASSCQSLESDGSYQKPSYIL
How it was run: (§1)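 Human E-selectin (lectin, EGF and two complement repeats) fused to mouse IgG was captured on anti-mouse IgG magnetic beads overnight at 4 °C. Wells were pre-blocked with 3% BSA/PBS. Compound in PBS was mixed with calcein-labelled HL60 cells (10⁷/mL, RPMI 1640 + 10% FCS) and beads (4 × 10⁶/mL) for 10 min at room temperature. Unbound cells were removed magnetically with two PBS washes, and bound cells were lysed in 1% NP40.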

[2] = target: T2, L-selectin (Mus musculus) (UniProt P18337); experiment: In vitro inhibitory activity against sialyl Lewis X expressing HL60 cell binding to Selectin L at 7 mM concentration; format: cell-based; details: HL-60
T2 sequence (whole entry): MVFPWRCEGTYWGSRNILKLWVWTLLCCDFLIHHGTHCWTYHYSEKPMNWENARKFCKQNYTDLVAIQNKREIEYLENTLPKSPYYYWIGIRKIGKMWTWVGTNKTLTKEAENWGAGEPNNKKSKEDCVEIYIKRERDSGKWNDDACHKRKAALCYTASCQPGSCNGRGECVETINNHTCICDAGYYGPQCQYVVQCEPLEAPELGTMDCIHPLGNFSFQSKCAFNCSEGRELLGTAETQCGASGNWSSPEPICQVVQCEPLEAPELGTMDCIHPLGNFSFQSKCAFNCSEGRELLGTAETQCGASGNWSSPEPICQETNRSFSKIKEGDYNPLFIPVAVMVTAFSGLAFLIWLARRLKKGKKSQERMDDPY

[3] = target: T3, P-selectin (Homo sapiens, UniProt P16109); experiment: In vitro inhibitory activity against sialyl Lewis X expressing HL60 cell binding Selectin P; format: cell-based, HL-60
T3 sequence (P16109 whole entry): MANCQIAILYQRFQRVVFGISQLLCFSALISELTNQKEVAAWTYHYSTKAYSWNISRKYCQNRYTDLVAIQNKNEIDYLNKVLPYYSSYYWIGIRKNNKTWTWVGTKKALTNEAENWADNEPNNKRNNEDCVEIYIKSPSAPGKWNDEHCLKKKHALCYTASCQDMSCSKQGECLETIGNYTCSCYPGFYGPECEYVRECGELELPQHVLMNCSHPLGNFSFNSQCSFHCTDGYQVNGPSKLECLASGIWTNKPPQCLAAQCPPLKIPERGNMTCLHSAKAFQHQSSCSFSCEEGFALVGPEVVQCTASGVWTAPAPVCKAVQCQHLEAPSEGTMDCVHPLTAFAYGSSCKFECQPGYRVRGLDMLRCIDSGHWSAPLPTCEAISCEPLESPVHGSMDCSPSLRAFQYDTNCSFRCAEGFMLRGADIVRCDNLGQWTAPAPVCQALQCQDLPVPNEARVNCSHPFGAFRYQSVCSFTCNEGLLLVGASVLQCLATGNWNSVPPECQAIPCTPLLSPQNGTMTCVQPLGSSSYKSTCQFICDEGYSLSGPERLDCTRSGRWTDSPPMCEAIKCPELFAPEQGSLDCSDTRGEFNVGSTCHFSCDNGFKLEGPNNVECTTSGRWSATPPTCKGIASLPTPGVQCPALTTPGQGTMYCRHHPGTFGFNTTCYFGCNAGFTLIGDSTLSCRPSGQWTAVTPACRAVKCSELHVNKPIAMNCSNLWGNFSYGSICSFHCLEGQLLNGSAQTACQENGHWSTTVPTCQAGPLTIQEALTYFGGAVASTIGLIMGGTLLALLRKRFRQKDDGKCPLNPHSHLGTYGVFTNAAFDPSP

[4] = target: T4, L-selectin (Mus musculus, UniProt P18337); experiment: In vitro inhibitory activity against sialyl Lewis X expressing HL60 cell binding Selectin L; format: cell-based, HL-60
T4 sequence (P18337 whole entry): T2 sequence (whole entry)

[5] = target: T5, P-selectin (Homo sapiens) (UniProt P16109); experiment: In vitro inhibitory activity against sialyl Lewis X expressing HL60 cell binding Selectin P at 23 mM concentration; format: cell-based; details: HL-60
T5 sequence (whole entry): T3 sequence (P16109 whole entry)

[6] = target: T5, P-selectin (Homo sapiens); experiment: In vitro inhibitory activity against sialyl Lewis X expressing HL60 cell binding Selectin P at 10 mM concentration; format: cell-based; details: HL-60
[7] = target: T2, L-selectin (Mus musculus); experiment: In vitro inhibitory activity against sialyl Lewis X expressing HL60 cell binding to Selectin L at 6 mM concentration; format: cell-based; details: HL-60
[8] = target: T5, P-selectin (Homo sapiens); experiment: In vitro inhibitory activity against sialyl Lewis X expressing HL60 cell binding Selectin P at 20 mM concentration; format: cell-based; details: HL-60
[9] = target: T2, L-selectin (Mus musculus); experiment: In vitro inhibitory activity against sialyl Lewis X expressing HL60 cell binding to L-selectin at 6 mM concentration; format: cell-based; details: HL-60
[10] = target: T6, E-selectin (Homo sapiens) (UniProt P16581); experiment: In vitro inhibitory activity against sialyl Lewis X expressing HL60 cell binding to recombinant human E-selectin at 6 mM concentration; format: cell-based; details: HL-60; how it was run: as §1
T6 sequence (whole entry): T1 sequence (P16581 whole entry)

[11] = target: T2, L-selectin (Mus musculus); experiment: In vitro inhibitory activity against sialyl Lewis X expressing HL60 cell binding Selectin L at 1 mM concentration; format: cell-based; details: HL-60
[12] = target: T5, P-selectin (Homo sapiens); experiment: In vitro inhibitory activity against sialyl Lewis X expressing HL60 cell binding Selectin P at 4 mM concentration; format: cell-based; details: HL-60
[13] = target: T6, E-selectin (Homo sapiens); experiment: In vitro inhibitory activity against sialyl Lewis X expressing HL60 cell binding to recombinant human E-selectin at 40 mM concentration; format: cell-based; details: HL-60; how it was run: as §1
[14] = target: T6, E-selectin (Homo sapiens); experiment: In vitro inhibitory activity against sialyl Lewis X expressing HL60 cell binding to recombinant human E-selectin at 20 mM concentration; format: cell-based; details: HL-60; how it was run: as §1
[15] = target: T2, L-selectin (Mus musculus); experiment: In vitro inhibitory activity against sialyl Lewis X expressing HL60 cell binding to Selectin L at 3 mM concentration; details: HL-60
[16] = target: T2, L-selectin (Mus musculus); experiment: In vitro inhibitory activity against sialyl Lewis X expressing HL60 cell binding to Selectin L at 5 mM concentration; format: cell-based; details: HL-60

With Cc1cc(-c2ccccc2O[C@H]2O[C@H](CO)[C@@H](O)[C@@H](O)[C@@H]2O)cc(C)c1OCC(=O)O the IC50 [1] was 8 mM, the inhibition [2] was 0% and the IC50 [3] was 6.9 mM.

Compound N#CCc1cccc(-c2ccccc2O[C@H]2O[C@H](CO)[C@@H](O)[C@@H](O)[C@@H]2O)c1 has an IC50 [4] of 1.5 mM, an IC50 [1] of 7 mM and an inhibition [5] of 40%.

CC(C(=O)O)c1cccc(-c2ccccc2O[C@H]2O[C@H](CO)[C@@H](O)[C@@H](O)[C@@H]2O)c1 (stereo in doubt; 9s) [listing 1 of 2 here] showed an inhibition [6] of 30% and an inhibition [7] of 0%.

With O=C(O)Cc1cccc(-c2ccccc2O[C@H]2O[C@H](CO)[C@@H](O)[C@@H](O)[C@@H]2O)c1 the IC50 [4] was 1 mM, the IC50 [1] was 2 mM and the IC50 [3] was 2.6 mM.

CCOP(=O)(O)CCCc1cccc(-c2ccccc2O[C@H]2O[C@H](CO)[C@@H](O)[C@@H](O)[C@@H]2O)c1 showed an IC50 [1] of 34.4 mM and an IC50 [3] of 12.4 mM.

O=C(O)Cc1ccc(-c2ccccc2O[C@H]2O[C@H](CO)[C@@H](O)[C@@H](O)[C@@H]2O)cc1 was tested, and the IC50 [1] was 2.6 mM, the inhibition [7] was 0% and the inhibition [8] was 0%.

In the case of O=C(O)COc1ccc(-c2ccccc2O[C@H]2O[C@H](CO)[C@@H](O)[C@@H](O)[C@@H]2O)cc1, the inhibition [9] is reported as 20%, the IC50 [1] is reported as 6.1 mM and the IC50 [3] is reported as 20 mM.

In the case of O=C(O)C(=O)Nc1cccc(-c2ccccc2O[C@H]2O[C@H](CO)[C@@H](O)[C@@H](O)[C@@H]2O)c1, the inhibition [10] is reported as 0%.

O=C(O)CCC(NC(=O)c1ccc(-c2ccccc2O[C@H]2O[C@H](CO)[C@@H](O)[C@@H](O)[C@@H]2O)cc1)C(=O)O (stereo partly specified) was tested, and the inhibition [11] was 0%, the IC50 [1] was 32 mM and the inhibition [12] was 35%.

Cc1ccc(O[C@H]2O[C@H](CO)[C@@H](O)[C@@H](O)[C@@H]2O)c(-c2cccc(OCC(=O)O)c2)c1 gave an IC50 [1] of 14 mM.

For CC(C(=O)O)c1cccc(-c2ccccc2O[C@H]2O[C@H](CO)[C@@H](O)[C@@H](O)[C@@H]2O)c1 (stereo in doubt; 9r), the inhibition [13] was 0% and the inhibition [7] was 40%.

In the case of CC(C(=O)O)c1cccc(-c2ccccc2O[C@H]2O[C@H](CO)[C@@H](O)[C@@H](O)[C@@H]2O)c1 (stereo in doubt; 9s) [listing 2 of 2 here], the IC50 [1] is reported as 20 mM.

In the case of O=C(O)COc1cccc(-c2ccccc2O[C@H]2O[C@H](CO)[C@@H](O)[C@@H](O)[C@@H]2O)c1, the IC50 [4] is reported as 17 mM, the IC50 [1] is reported as 4.9 mM and the IC50 [3] is reported as 4.9 mM.

In the case of O=C(O)CCC(=O)c1ccc(-c2ccccc2O[C@H]2O[C@H](CO)[C@@H](O)[C@@H](O)[C@@H]2O)cc1, the inhibition [14] is reported as 40%, the inhibition [8] is reported as 0% and the inhibition [15] is reported as 0%.

For O=C(N[C@@H](Cc1ccccc1)C(=O)O)c1ccc(-c2ccccc2O[C@H]2O[C@H](CO)[C@@H](O)[C@@H](O)[C@@H]2O)cc1, the IC50 [1] was 3.8 mM, the inhibition [8] was 0% and the inhibition [16] was 0%.

Source: ChEMBL document CHEMBL1128216, “Rational design and synthesis of small molecule, non-oligosaccharide selectin inhibitors: (alpha-D-mannopyranosyloxy)biphenyl-substituted carboxylic acids” (J Med Chem, 1995)
